ChEMBL document CHEMBL1212806, “Chemoselective small molecules that covalently modify one lysine in a non-enzyme protein in plasma” (Nat Chem Biol, 2010)
Activity calls are given as the source filed them. No cut-off for these calls is given here.

Columns and labels:
Transthyretin [1] = molecular target: T1, Transthyretin (Homo sapiens, UniProt P02766); experiment: Inhibition of wild type TTR induced cytotoxicity in human IMR32 cells assessed as cell viability after 24 hrs by resazurin reduction assay; assay type: cell-based; settings: IMR-32
Method in brief: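 IMR-32 neuroblastoma cells were seeded at 6,000/well in Opti-MEM with 5% FBS and grown overnight. Cold-purified WT-TTR in HBSS was preincubated 18 h at 37 °C with compound, then diluted 1:1 in supplemented Opti-MEM onto cells. After 24 h at 37 °C, resazurin was added and fluorescence read (Ex/Em 530/590) after 1 h. Results are % of vehicle, blank-subtracted, mean ± SE of 2 experiments, at least triplicate.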

Transthyretin [2] = molecular target: T1, Transthyretin; experiment: Inhibition of wild type TTR amyloidogenesis assessed as inhibition of fibril formation after 72 hrs at pH 4.4 by spectrophotometry relative to untreated control
Transthyretin [3] = molecular target: T1, Transthyretin; experiment: Noncovalent binding affinity to TTR K15A mutant T4 site assessed as fibril formation at 7.2 uM after 72 hrs at pH 4.4 by RP-HPLC analysis
Transthyretin [4] = molecular target: T1, Transthyretin; experiment: Noncovalent binding affinity to wild type TTR T4 site assessed as fibril formation at 7.2 uM after 72 hrs at pH 4.4 by RP-HPLC analysis
Transthyretin [5] = molecular target: T1, Transthyretin; experiment: Inhibition of wild type TTR amyloidogenesis assessed as fibril formation at 1.8 to 2.7 uM after 120 hrs at pH 4.4 by spectrophotometry relative to untreated control
[6] = Toxicity in human IMR32 cells assessed as reduction of cell viability after 24 hrs by resazurin reduction assay; assay type: cell-based; settings: imr-32, 24 h
Method in brief: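 IMR-32 cells (6,000/well, overnight) were exposed 24 h at 37 °C to compound preincubated 18 h at 37 °C in HBSS without TTR, diluted 1:1 in supplemented Opti-MEM. Viability was read by resazurin fluorescence (Ex/Em 530/590, 1 h), as % of vehicle-treated cells after blank subtraction.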

Transthyretin [7] = molecular target: T1, Transthyretin; experiment: Binding affinity to wild type TTR tetramer in human plasma assessed as covalent chemoselective amide bond formation with Lys15 residue of TTR subunit at 7.2 uM after 18 hrs by RP-HPLC analysis; assay type: cell-free
[8] = system: Transthyretin (Homo sapiens), P02766 [V50M]; experiment: Inhibition of TTR V30M mutant amyloidogenesis assessed as fibril formation at 7.2 uM after 72 hrs at pH 4.4 by spectrophotometry relative to untreated control; parameters: scale not given: the % may be the effect or the level left
Transthyretin [9] = molecular target: T1, Transthyretin; experiment: Stabilization of wild-type TTR tetramer assessed as time needed for 95% TTR-compound conjugate formation by C18-RP-HPLC
[10] = system: Transthyretin (Homo sapiens), P02766 [V50M]; experiment: Inhibition of TTR V30M mutant amyloidogenesis assessed as fibril formation at […] after 72 hrs at pH 4.4 by spectrophotometry relative to untreated control; parameters: scale not given: the % may be the effect or the level left
Homo sapiens = organism: Homo sapiens; experiment: Binding affinity to TTR K15A mutant tetramer in human plasma assessed as covalent chemoselective amide bond formation with residue-15 of TTR subunit at 7.2 uM after 18 hrs by RP-HPLC analysis; assay type: cell-free
Transthyretin [11] = molecular target: T1, Transthyretin; experiment: Inhibition of wild type TTR amyloidogenesis assessed as fibril formation at […] after 72 hrs at pH 4.4 by spectrophotometry relative to untreated control; parameters: scale not given: the % may be the effect or the level left
Transthyretin [12] = molecular target: T1, Transthyretin; experiment: Binding affinity to TTR in human plasma at 10.8 uM after 24 hrs RP-HPLC analysis; assay type: cell-free
Transthyretin [13] = molecular target: T1, Transthyretin; experiment: Inhibition of wild type TTR amyloidogenesis assessed as fibril formation at 7.2 uM after 72 hrs at pH 4.4 by spectrophotometry relative to untreated control; parameters: scale not given: the % may be the effect or the level left
Transthyretin [14] = molecular target: T1, Transthyretin; experiment: Binding affinity to wild type TTR assessed as induction of benzoylation at Lys15 residue of TTR subunit by LC-MS method
Transthyretin [15] = molecular target: T1, Transthyretin; experiment: Binding affinity to wild type TTR in human plasma assessed as covalent modification of TTR subunit after 18 hrs by RP-HPLC analysis; assay type: cell-free
Transthyretin [16] = molecular target: T1, Transthyretin; experiment: Stabilization of wild-type TTR tetramer assessed as rate of TTR-compound conjugate formation by C18-RP-HPLC
Transthyretin [17] = molecular target: T1, Transthyretin; experiment: Binding affinity to wild-type TTR assessed as nonchemoselective conjugation of TTR after 18 hrs by C18-RP-HPLC
[18] = Binding affinity to TTR K15A mutant assessed as nonchemoselective conjugation of TTR after 18 hrs by C18-RP-HPLC

Row | inhibition (Transthyretin [2]) | Activity (Transthyretin [7]) | Activity [8] [%] | TIME (Transthyretin [9]) [h] | Activity [10] [%] | Activity (Homo sapiens) | Activity (Transthyretin [11]) [%] | Activity (Transthyretin [12]) | Activity (Transthyretin [13]) [%] | Activity (Transthyretin [14]) | Activity (Transthyretin [15]) [%] | Activity (Transthyretin [17]) | SMILES | inhibition (Transthyretin [1]) | Activity [6] | also measured
1 | Dose-dependent effect | – | – | – | – | – | – | – | – | – | – | – | Cc1cc(/C=C/c2cccc(C(=O)O)c2)cc(C)c1O | Dose-dependent effect | Non-toxic | IC50 (Transthyretin [2]): 3070 nM; Activity (Transthyretin [3]): Active; Activity (Transthyretin [4]): Active; inhibition (Transthyretin [5]): Active
2 | Dose-dependent effect | Active | 3 | 21.2 | 17 | inactive | 12 | Active | 2 | Active | 36 | – | O=C(Sc1ccccc1)c1cccc(/C=C/c2cc(Br)c(O)c(Br)c2)c1 | – | – | –
3 | – | – | – | 21.9 | – | inactive | – | – | – | – | – | – | Cc1cc(/C=C/c2cccc(C(=O)Oc3ccc(F)cc3)c2)cc(C)c1O | – | Non-toxic | –
4 | Dose-dependent effect | Active | 3 | 1.35 | 34 | inactive | 16 | Active | 2 | Active | 48 | – | Cc1cc(/C=C/c2cccc(C(=O)Sc3ccccc3)c2)cc(C)c1O | Dose-dependent effect | Non-toxic | T1/2 (Transthyretin [16]): 15 min
5 | – | – | – | – | – | – | – | – | – | – | – | Active | Cc1cc(/C=C/c2ccc(C(=O)Oc3ccccc3[N+](=O)[O-])cc2)cc(C)c1O | – | – | Activity [18]: Active
6 | Dose-dependent effect | Active | 3 | 0.983 | 33 | inactive | 21 | Active | 4 | Active | 49 | – | Cc1cc(/C=C/c2cccc(C(=O)Oc3ccccc3[N+](=O)[O-])c2)cc(C)c1O | – | – | IC50 (Transthyretin [2]): 2260 nM; T1/2 (Transthyretin [16]): 5 min
7 | Dose-dependent effect | – | – | – | – | – | – | – | – | – | – | – | Cc1cc(/C=C/c2ccccc2)cc(C)c1O | Dose-dependent effect | Non-toxic | Activity (Transthyretin [3]): Active; Activity (Transthyretin [4]): Active; inhibition (Transthyretin [5]): Active
8 | – | – | – | – | – | – | – | – | – | – | – | Active | Cc1cc(/C=C/c2ccc(C(=O)Sc3ccccc3)cc2)cc(C)c1O | – | – | –
9 | – | – | – | – | – | – | – | – | – | – | – | Active | Cc1cc(/C=C/c2ccc(C(=O)Oc3ccc(F)cc3)cc2)cc(C)c1O | – | – | –
